HSF1 inhib: HSF1 inhibition. activity change, negative = inhibition, % at 7.5 µM (by protocol). NIH3T3-HGL HSE-luciferase, MG132-induced, luminescence 8 h; hits give low values. AID 2098. 0.77% of 300,000 active;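 active = more than half of replicate wells show activity change below -50%, luminescence cut by over half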;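 note: luciferase reports HSF-1 transcriptional activity via heat shock element; 0% = median of DMSO wells and -100% = zero luminescence signal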
PolyA inh: inhibitors of polyadenylation in S. cerevisiae. AID 1875. S. cerevisiae SKY197-pL101 polyadenylation reporter, beta-gal luminescence; efflux-impaired pdr1/pdr3 knockout yeast; score 100 = 6 SD above DMSO. 0.02% of 300,000 active. activity score, % at 12 µM;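 active = lowest replicate activity score at least 50, where 100 means six control SD above control mean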;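 note: yeast exposed to compound for 9 h at 30 °C; higher score means more reporter readthrough which indicates perturbed polyadenylation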
Hsp70 act: transcriptional activators of Hsp70; HeLa Hsp70 promoter luciferase reporter, luminescence; scaled: vehicle 0, proteasome-inhibitor control 100%; activation, % at 10 µM; 0.04% of 200,000 active; AID 1203;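 active = activation above the mean across all tested compounds plus 3 SD, cutoff set per campaign, cut at about 5.5% in these data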;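 note: 100% = MG132 at 30 µM as the positive control and 0% = DMSO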
AHR activator: activators of human aryl hydrocarbon receptor; P35869; AHR-responsive luciferase reporter cells, luminescence; activation, % at 5 µM; 2.5% of 320,000 active; in the data active = activation above about 47%;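 note: 0% = vehicle wells and 100% = reference agonist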
PERK inh: human PERK inhibition, primary cell-based screen; AID 1416; CHO PERK-DD fusion, SEAP luminescence translation reporter; inhibition, % at 5.6 µM; 0.17% of 220,000 active;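 active = inhibition above the mean inhibition of all tested compounds plus 3 SD, set separately per screening campaign, cut at about 2.9% in these data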;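 note: PERK kinase domain activated by AP20187 dimerizer at 100 nM; 0% = DMSO with dimerizer and 100% = rapamycin at 8.4 µM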
STAT3 activator: increases IL-6 driven STAT3 reporter signal. AID 871. 0.91% of 190,000 active. activation (% of control), % at 5.6 µM. U3A cells, IL-6 STAT3-luciferase reporter, luminescence; 100% = signal with IL-6 EC80 alone;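 active = activation above the screen-wide mean of compound activation plus 3 SD, cut at about 130% in these data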;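 note: 0% = background luminescence of wells with medium and substrate only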
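Material: human STAT1-deficient U3A cells with stable STAT3-luciferase reporter / Probe or stimulus: IL-6 stimulus at 33 ng/mL final / Schedule: 1 h compound pre-exposure, 6 h IL-6 stimulation, 37 °C / Technique: luminescence / Read-out basis: percent of IL-6-only median luminescence / Control set: IL-6-only high control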
AHR act cf: confirmation of human aryl hydrocarbon receptor activators. 87% of 2,300 active. shares compounds with AHR activator. AID 2845. activation, % at 9 µM. human cells, AHR-responsive luciferase reporter, luminescence; in the data active = activation above about 49%;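 note: HepG2 hepatoma cells carrying a DRE-driven firefly luciferase reporter; 0% = vehicle wells and 100% = reference agonist wells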
PXR act counter: PXR activation, counter-screen for AHR activators; shares compounds with AHR activator; cell-based PXR reporter, luciferase luminescence; activation, % at 11.6 µM; 88% of 2,300 active; AID 434939; in the data active = activation above about 11%;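 note: human hepatoma DPX-2 cells expressing full-length human PXR; 0% = DMSO and 100% = reference agonist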
Target sequence (O75469 whole entry, looked up): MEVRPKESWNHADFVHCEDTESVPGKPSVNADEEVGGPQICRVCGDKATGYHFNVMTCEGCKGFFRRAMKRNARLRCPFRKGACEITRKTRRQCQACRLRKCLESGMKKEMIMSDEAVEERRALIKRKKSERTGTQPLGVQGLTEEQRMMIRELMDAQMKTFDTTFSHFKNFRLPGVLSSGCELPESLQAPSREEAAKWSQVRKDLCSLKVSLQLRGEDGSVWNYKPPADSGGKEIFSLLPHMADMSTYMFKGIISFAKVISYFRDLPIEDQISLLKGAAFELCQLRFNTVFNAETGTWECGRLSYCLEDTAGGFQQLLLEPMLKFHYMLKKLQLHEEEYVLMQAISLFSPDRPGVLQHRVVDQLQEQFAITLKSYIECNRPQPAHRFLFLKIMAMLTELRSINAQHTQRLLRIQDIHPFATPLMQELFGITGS
Active calls of the source: *; ? = inconclusive; / = not tested or not shown. Only some compounds are listed: those with a hit (about 3.6% of all), similar ones and a draw of the others.

SMILES	HSF1 inhib	PolyA inh	Hsp70 act	AHR activator	PERK inh	STAT3 activator	AHR act cf	PXR act counter
COc1ccc(/C=N/NC(=O)c2cccc(NC(=O)c3ccc(F)cc3)c2)c(C(=O)O)c1OC	8.5	-2.1	-0.3	105.5*	0.8	101.8	93.2*	/
O=C(CN(C(=O)c1csnn1)c1cccc2c1CCCC2)NCc1ccccc1	-2.6	11.4	/	1.0	/	/	/	/
O=C(N/N=C/c1ccc(OCc2ccc(F)cc2)cc1)c1ccccc1	/	-8.8	-0.3	5.4	0.6	109.2	/	/
O=C(O)c1ccc(CSc2nnc(-c3cccnc3)n2-c2ccc(Br)cc2)cc1	-1.9	37.2	-0.1	-2.0	1.2	84.5	/	/
C/C(=N\Nc1nc2ccc(Cl)cc2o1)c1ccccc1	9.5	-17.8	/	15.1	-0.4	/	/	/
O=C(CCN1C(=O)[C@@H]2Cc3ccccc3CN2C1=O)NCc1ccc(Cl)cc1	-1.6	13.6	/	-0.9	/	/	/	/
C=C(C)CNC(=S)NN=C1c2ccccc2-c2ccccc21	13.7	-14.1	0.0	92.3*	-0.1	109.6	87.5*	55.3*
O=C(CC1C(=O)Nc2ccccc2N1CC(=O)N1CCCC1)Nc1ccc(Br)cc1 (stereo unspecified)	/	/	/	91.7*	/	/	99.6*	36.6*
Cc1cccc(Nc2nc3ccccc3s2)c1C	57.8	-11.3	0.1	100.7*	0.1	82.0	50.0*	72.5*
O=C(Nc1ccc(-c2nc3cccnc3s2)cc1)c1ccc(Cl)nc1	-7.1	-6.6	/	86.1*	1.3	/	5.5	11.2*
NC(=S)N/N=C/c1ccc(-c2cc(Cl)c(Cl)cc2Cl)o1	4.0	-37.1	-0.4	107.7*	0.1	97.2	102.1*	21.8*
COCCn1c(C)cc(/C=C2/NC(=O)N(c3cccc(Cl)c3)C2=O)c1C	?	10.6	0.3	122.0*	1.2	97.8	4.8	74.2*
C=CCNC(=O)c1c[nH]c2ccc(S(=O)(=O)N(C)c3ccc(OCC)cc3)cc2c1=O	4.0	-13.3	/	16.7	/	/	/	/
COc1ccc2c(=O)c3c(=O)n(-c4ccccc4)c(-c4ccc(C)cc4)nc3oc2c1	-3.2	0.8	/	11.6	-0.3	/	/	/
O=c1nc(Nc2ccc(Br)cc2)sc2ccc([N+](=O)[O-])cc12	-1.2	-4.3	/	95.6*	0.7	/	101.7*	/
Cc1ccccc1NC(=O)c1cc2ccccc2o1	25.4	4.3	/	102.8*	/	/	121.6*	13.9*
O=C(Nc1nc2c(F)cccc2s1)c1ccco1	13.1	-4.6	/	120.9*	/	/	71.7*	49.5*
C/C(=N\NC(=O)c1cc(-c2ccc(Br)s2)[nH]n1)c1ccncc1	1.0	26.0	/	40.1	/	/	/	/
CC(=O)Nc1ccc2nc(NC(=O)c3ccco3)sc2c1	42.7	-5.4	/	119.2*	/	/	65.7*	18.5*
COc1ccc2c(=O)c(-c3nc(C)cs3)coc2c1	6.9	-5.6	0.9	21.5	-0.5	58.6	/	/
c1ccc(-c2nnc3sc(-c4csc5c4CCCC5)nn23)cc1	7.3	-7.7	-0.2	96.7*	-0.8	106.9	136.0*	37.7*
C=CCNC(=O)c1ccc(NC(=O)C2=CSCCO2)cc1	13.7	-0.3	/	5.2	/	/	/	/
O=C(CCc1c[nH]c2ccccc12)OCc1ccc(Br)cc1	4.3	-6.9	/	-6.2	/	/	/	/
CN(C)c1ccc(/C=N/NC(=O)c2ccccn2)cc1	4.7	-1.0	/	32.9	1.0	/	/	/
O=C(Nc1cc(F)c(Br)cc1F)c1ccc(Cl)cc1	12.7	-19.9	/	83.0*	0.7	/	97.7*	30.7*
SMILES	HSF1 inhib	PolyA inh	Hsp70 act	AHR activator	PERK inh	STAT3 activator	AHR act cf	PXR act counter
COc1ccccc1C=NN=Cc1ccccc1O	-23.5	/	/	/	/	/	/	/
CCCn1nc(NC(=O)c2ccco2)c2cc3ccccc3nc21	0.8	-25.3	0.1	22.0	0.0	83.9	/	/
O=C(Nc1ccccc1)C(=O)c1c[nH]c2ccccc12	40.5	5.1	/	102.0*	/	/	129.0*	28.0*
Cc1[nH]c2ccccc2c(=O)c1C(=O)/C=C/c1ccccc1	110.8	5.8	/	-1.8	-0.5	/	/	/
Cc1cc(C)c2c(N)c(C(=O)Nc3ccccc3Br)sc2n1	7.0	-8.9	/	41.8	/	/	/	/
COc1ccc(Nc2ccnc(Nc3ccc(OC)cc3)n2)cc1	19.4	-2.0	-0.3	82.8*	-0.8	78.0	61.9*	37.0*
Cc1cc2nn(-c3ccc(F)cc3)nc2cc1N	21.7	12.7	/	109.5*	/	/	122.5*	25.3*
CCN(CC)C(=O)CSc1nnc2c3ccccc3n(C)c2n1	-8.6	-26.5	/	15.2	/	/	/	/
CSc1nc(C(=O)N2CCCC(Nc3ccc(C)c(C)c3)C2)cs1 (stereo unspecified)	1.4	-18.0	/	108.4*	/	/	75.3*	119.4*
CC(=O)c1ccc(NC(=O)C(C)OC(=O)c2ccc(Br)o2)cc1 (stereo unspecified)	/	/	/	0.7	/	/	/	/
CCCCOc1ccc(/C=C/C(=O)NC2=Nc3ccccc3NC(C)=C2C(=O)OCC)cc1OC	10.1	16.3	0.0	6.7	0.3	98.3	/	/
Cc1[nH]c2ccccc2c1/C=C/C(=O)c1ccccc1	19.2	-28.0	-0.2	129.3*	-0.1	85.4	123.3*	72.6*
C=CCOc1c(Br)cc(/C=N/NC(N)=O)cc1OC	-9.8	-6.4	-0.1	89.2*	-0.1	81.7	111.9*	25.2*
Brc1c(-c2ccc3c(c2)OCO3)nc2ncccn12	9.1	10.1	0.4	101.2*	1.7	92.2	115.8*	22.2*
COc1ccc(/C=N/Nc2cc(C)nc3ccccc23)cc1	3.2	7.9	/	120.0*	/	/	49.6*	/
COc1ccccc1OCC(O)CN1CCN(C(=O)c2ccccc2)CC1 (stereo unspecified)	-3.8	10.0	/	17.7	/	/	/	/
Cc1cc(-c2onc(C)c2C(=O)Nc2ccc(C(F)(F)F)cc2)no1	-0.4	9.6	/	84.3*	2.0	/	94.8*	39.0*
CC1CCCN(c2nc(NCc3ccco3)nc(N)c2[N+](=O)[O-])C1 (stereo unspecified)	-4.7	-6.8	-0.3	10.8	-0.4	99.4	/	/
COc1cccc2c(=O)c3cccc(N)c3[nH]c12	-3.0	6.4	-0.2	80.1*	0.6	93.2	60.4*	/
C/C(=N\Nc1nc(C)cc(C)n1)c1ccc(N2CCOCC2)cc1	-4.5	-3.2	-0.1	26.5	0.7	98.2	/	/
N#C/C(=C/c1ccc(Sc2nc3ccccc3[nH]2)o1)c1cccc(Br)c1	15.4	-5.1	-0.2	82.6*	-2.1	101.6	42.5	83.7*
c1ccc(-c2nc3c([nH]2)CCc2nonc2-3)cc1	17.8	6.3	-0.1	20.9	0.3	87.7	/	/
